Assays:
Leishmania chagasi [1] = assay: Antileishmanial activity against Leishmania chagasi MHOM/BR/74/PP75 amastigotes infected in human THP1 cells after 5 days by Giemsa staining; assay type: functional, organism-based; conditions: MHOM/BR/74/PP75, THP-1, 120 h
In short: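 THP-1 cells (RPMI, 5% hiSBF, 37 °C, 5% CO2) transformed, then infected 24 h with late-phase L. chagasi promastigotes at parasite:cell 10:1. Treated with compound dilutions (top 100 μM) 5 days at 37 °C, 5% CO2, medium changed once after 3 days. Infected cells counted per 300 cells on methanol-fixed Giemsa slides; IC50/IC90 by sigmoidal regression; triplicates, repeated twice.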

[2] = Cytotoxicity against african green monkey Vero cells after 72 hrs by MTT assay; assay type: cell-based; conditions: chlorocebus sabaeus
In short: (§1)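 Vero or transformed THP-1 cells incubated with compound (0.3–300 μM) 72 h at 37 °C, 5% CO2; untreated controls. MTT read-out, formazan OD at 580 nm; % cytotoxicity = 100 × (OD control − OD treated)/OD control. CC50/CC90 by sigmoidal regression; triplicates, repeated twice. DMSO stocks 100× concentrated, diluted in medium.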

[3] = Selectivity index, CC50 for human THP1 cells to IC50 for Leishmania chagasi MHOM/BR/74/PP75 amastigotes; assay type: functional, THP-1
In short: (§2)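 Selectivity index computed as CC50 in THP-1 cells divided by IC50 against the L. chagasi stage named in the line.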

[4] = Selectivity index, CC50 for african green monkey Vero cells to IC50 for Trypanosoma cruzi 320I01 epimastigote; assay type: functional
In short: (§3)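 Selectivity index computed as CC50 in Vero cells divided by IC50 against the T. cruzi stage named in the line.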

Trypanosoma cruzi [5] = assay: Antitrypanosomal activity against Trypanosoma cruzi 320I01 epimastigotes after 72 hrs by haemocytometry; assay type: functional, organism-based; conditions: 320I01, 72 h
In short: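 Late-phase T. cruzi epimastigotes cultured in LIT medium with hiFCS at 28 °C; threefold serial dilutions (0.3–100 μM) for 72 h at 28 °C, untreated controls. Parasites counted in a haemocytometer; IC50/IC90 by sigmoidal regression; each concentration in triplicate, two experiments.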

[6] = Selectivity index, CC50 for human THP1 cells to IC50 for Leishmania chagasi MHOM/BR/74/PP75 promastigotes; assay type: functional, THP-1; in short: as §2
[7] = Cytotoxicity against human THP1 cells after 72 hrs by MTT assay; assay type: cell-based; conditions: THP-1 cells; in short: as §1
Leishmania chagasi [8] = assay: Antileishmanial activity against Leishmania chagasi MHOM/BR/74/PP75 promastigotes after 72 hrs by haemocytometry; assay type: functional, organism-based; conditions: MHOM/BR/74/PP75, 72 h
In short: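 Late-phase L. chagasi promastigotes, grown at 28 °C in RPMI 1640 with hemin, HEPES and 10% hiSBF, exposed to threefold serial dilutions (0.3–100 μM) for 72 h at 28 °C; untreated controls. Growth inhibition from haemocytometer counts; IC50/IC90 by sigmoidal regression; triplicates, repeated twice.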

[9] = Selectivity index, CC50 for african green monkey Vero cells to IC50 for Trypanosoma cruzi 320I01 amastigotes; assay type: functional; in short: as §3
Trypanosoma cruzi [10] = assay: Antitrypanosomal activity against Trypanosoma cruzi 320I01 amastigotes infected in african green monkey Vero cells after 5 days by Giemsa staining; assay type: functional, organism-based; conditions: 320I01, Vero, 120 h
In short: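 Vero cells (RPMI, 5% hiSBF, 37 °C, 5% CO2) infected 24 h with tissue-derived T. cruzi trypomastigotes at parasite:cell 10:1. Compound dilutions (top 100 μM) applied 5 days at 37 °C, 5% CO2, medium changed once at day 3. Infected cells scored per 300 cells on methanol-fixed Giemsa preparations; IC50/IC90 by sigmoidal regression; triplicates, two experiments.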

Compound	IC50 (Leishmania chagasi [1]) [µM]	IC90 (Leishmania chagasi [1]) [µM]	CC50 at 72 h [2] [µM]	CC90 at 72 h [2] [µM]	Selectivity Index [3]	Selectivity Index [4]	IC50 (Trypanosoma cruzi [5]) [µM]	IC90 (Trypanosoma cruzi [5]) [µM]	Selectivity Index [6]	CC50 at 72 h [7] [µM]	CC90 at 72 h [7] [µM]	IC50 (Leishmania chagasi [8]) [µM]	IC90 (Leishmania chagasi [8]) [µM]	Selectivity Index [9]	IC50 (Trypanosoma cruzi [10]) [µM]	IC90 (Trypanosoma cruzi [10]) [µM]
c1ccc([C@@H]2C[C@@H]3Cc4ccccc4N2O3)cc1 (relative stereo)	> 100	> 100	> 300	> 300	>3	>3	> 100	> 100	>3	> 300	> 300	> 100	> 100	>3	> 100	> 100
FC(F)(F)Oc1ccc2c(c1)C[C@H]1C[C@@H](c3ccccc3)N2O1 (relative stereo)	> 100	> 100	> 300	> 300	>3	>11	26.9	> 100	>19	> 300	> 300	15.7	34.7	>3	> 100	> 100
Brc1ccc2c(c1)C[C@H]1C[C@@H](c3ccccc3)N2O1 (relative stereo)	> 100	> 100	> 300	> 300	>3	>12	23.4	> 100	>11	> 300	> 300	25.5	54.9	>5	56.4	43.6
Clc1ccc2c(c1)C[C@H]1C[C@@H](c3ccccc3)N2O1 (relative stereo)	> 100	> 100	> 300	> 300	>3	>33	9	35.3	>7	> 300	> 300	40.1	55.4	>3	> 100	> 100

Reference: ChEMBL document CHEMBL1177650, “Synthesis, structural elucidation and in vitro antiparasitic activity against Trypanosoma cruzi and Leishmania chagasi parasites of novel tetrahydro-1-benzazepine derivatives” (Bioorg Med Chem, 2010)
